For assay [1], the target named is Lysine-specific demethylase 6B (Homo sapiens, UniProt O15054). The experiment in a line: Inhibition of KDM6B (unknown origin) at 0.25 uM relative to control.
The target of assay [2] is Lysine-specific demethylase 5A (Homo sapiens, UniProt P29375). The experiment in a line: Inhibition of KDM5A (unknown origin) at 1 uM relative to control.
Assay [3] deals with Lysine-specific demethylase 5B (Homo sapiens, UniProt Q9UGL1). Nature of the assay: Inhibition of KDM5B in human MKN-45 cells assessed as protein stabilization measured after 1 hr by cellular thermal shift assay. It is filed as cell-based. The essentials: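 MKN45 cells (5×10^5) were treated with compound or DMSO for 1 h, washed in PBS and resuspended in PBS with protease inhibitors. Cells were heated at 46 °C for 3 min, then freeze-thawed three times in liquid nitrogen. KDM5B in the supernatant was measured by western blot with GAPDH control. Repeated three times.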

Assay [4] has as its target Lysine-specific demethylase 5C (Homo sapiens, UniProt P41229). The experiment in a line: Inhibition of KDM5C (unknown origin) at 0.25 uM relative to control.
For assay [5], the target named is T1, Lysine-specific demethylase 4A (Homo sapiens) (UniProt O75164).
T1 sequence (whole entry): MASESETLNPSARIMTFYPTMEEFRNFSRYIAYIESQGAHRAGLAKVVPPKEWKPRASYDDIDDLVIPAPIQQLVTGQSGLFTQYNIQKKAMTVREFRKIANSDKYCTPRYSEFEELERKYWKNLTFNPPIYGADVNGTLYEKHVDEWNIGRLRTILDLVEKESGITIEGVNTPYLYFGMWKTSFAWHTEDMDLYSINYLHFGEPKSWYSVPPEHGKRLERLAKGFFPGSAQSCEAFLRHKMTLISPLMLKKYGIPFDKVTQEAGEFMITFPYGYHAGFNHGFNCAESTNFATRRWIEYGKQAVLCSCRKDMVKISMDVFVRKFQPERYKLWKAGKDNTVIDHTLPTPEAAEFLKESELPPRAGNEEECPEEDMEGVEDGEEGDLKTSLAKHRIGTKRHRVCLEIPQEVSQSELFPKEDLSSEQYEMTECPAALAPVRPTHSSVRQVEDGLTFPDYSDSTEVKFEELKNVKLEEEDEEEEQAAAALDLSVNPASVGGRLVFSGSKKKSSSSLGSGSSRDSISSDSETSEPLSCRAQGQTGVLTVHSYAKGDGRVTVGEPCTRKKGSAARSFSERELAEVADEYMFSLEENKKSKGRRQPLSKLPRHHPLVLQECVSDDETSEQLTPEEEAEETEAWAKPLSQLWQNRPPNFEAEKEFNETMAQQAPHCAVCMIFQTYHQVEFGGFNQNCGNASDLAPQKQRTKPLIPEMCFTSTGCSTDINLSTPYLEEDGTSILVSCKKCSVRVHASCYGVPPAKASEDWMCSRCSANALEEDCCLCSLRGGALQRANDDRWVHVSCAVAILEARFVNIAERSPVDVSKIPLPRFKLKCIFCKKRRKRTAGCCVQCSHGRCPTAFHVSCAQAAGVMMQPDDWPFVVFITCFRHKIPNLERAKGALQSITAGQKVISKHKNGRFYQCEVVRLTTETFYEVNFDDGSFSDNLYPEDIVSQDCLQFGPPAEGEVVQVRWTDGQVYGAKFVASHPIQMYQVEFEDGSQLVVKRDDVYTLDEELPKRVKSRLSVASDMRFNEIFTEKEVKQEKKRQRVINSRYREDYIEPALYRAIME
Nature of the assay: Inhibition of KDM4A (unknown origin) at 0.01 uM relative to control.

Assay [6] addresses T2, Lysine-specific demethylase 4C (Homo sapiens) (UniProt Q9H3R0).
T2 sequence (whole entry): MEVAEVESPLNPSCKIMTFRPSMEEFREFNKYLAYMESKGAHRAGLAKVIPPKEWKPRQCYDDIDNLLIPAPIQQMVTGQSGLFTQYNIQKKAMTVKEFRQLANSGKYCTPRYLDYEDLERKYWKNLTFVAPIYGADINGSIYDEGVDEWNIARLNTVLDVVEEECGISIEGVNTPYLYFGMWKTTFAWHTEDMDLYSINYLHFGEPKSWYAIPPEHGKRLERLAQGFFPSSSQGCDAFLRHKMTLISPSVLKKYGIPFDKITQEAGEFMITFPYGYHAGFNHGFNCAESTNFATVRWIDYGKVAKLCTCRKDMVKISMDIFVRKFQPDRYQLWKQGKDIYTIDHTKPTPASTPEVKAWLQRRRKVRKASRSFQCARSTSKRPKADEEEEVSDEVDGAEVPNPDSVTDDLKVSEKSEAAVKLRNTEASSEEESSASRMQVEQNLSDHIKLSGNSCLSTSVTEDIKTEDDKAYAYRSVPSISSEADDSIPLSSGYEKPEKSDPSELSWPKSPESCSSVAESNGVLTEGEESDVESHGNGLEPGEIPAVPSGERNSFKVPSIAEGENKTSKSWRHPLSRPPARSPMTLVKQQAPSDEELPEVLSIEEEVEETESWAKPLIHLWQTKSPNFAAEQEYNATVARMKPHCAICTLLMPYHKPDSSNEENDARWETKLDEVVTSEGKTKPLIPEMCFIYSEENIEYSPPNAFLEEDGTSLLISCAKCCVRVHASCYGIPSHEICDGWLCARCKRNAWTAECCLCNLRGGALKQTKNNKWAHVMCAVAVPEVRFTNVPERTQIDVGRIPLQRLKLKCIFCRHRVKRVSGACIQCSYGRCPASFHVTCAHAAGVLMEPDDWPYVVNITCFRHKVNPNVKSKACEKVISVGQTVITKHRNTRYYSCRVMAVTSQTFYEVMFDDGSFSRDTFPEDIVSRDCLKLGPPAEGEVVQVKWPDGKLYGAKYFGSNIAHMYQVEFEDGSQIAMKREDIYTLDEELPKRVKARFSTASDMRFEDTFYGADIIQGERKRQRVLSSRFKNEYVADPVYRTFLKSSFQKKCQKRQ
The experiment in a line: Inhibition of KDM4C (unknown origin) at 0.25 uM relative to control.

In assay [7] the target is T3, Lysine-specific demethylase 4A (Homo sapiens, UniProt O75164).
T3 sequence (O75164 whole entry): T1 sequence (whole entry)
The experiment in a line: Inhibition of KDM4A (unknown origin).

Molecules are shown by their SMILES.

Chain of Lysine-specific demethylase 5A (P29375 whole entry): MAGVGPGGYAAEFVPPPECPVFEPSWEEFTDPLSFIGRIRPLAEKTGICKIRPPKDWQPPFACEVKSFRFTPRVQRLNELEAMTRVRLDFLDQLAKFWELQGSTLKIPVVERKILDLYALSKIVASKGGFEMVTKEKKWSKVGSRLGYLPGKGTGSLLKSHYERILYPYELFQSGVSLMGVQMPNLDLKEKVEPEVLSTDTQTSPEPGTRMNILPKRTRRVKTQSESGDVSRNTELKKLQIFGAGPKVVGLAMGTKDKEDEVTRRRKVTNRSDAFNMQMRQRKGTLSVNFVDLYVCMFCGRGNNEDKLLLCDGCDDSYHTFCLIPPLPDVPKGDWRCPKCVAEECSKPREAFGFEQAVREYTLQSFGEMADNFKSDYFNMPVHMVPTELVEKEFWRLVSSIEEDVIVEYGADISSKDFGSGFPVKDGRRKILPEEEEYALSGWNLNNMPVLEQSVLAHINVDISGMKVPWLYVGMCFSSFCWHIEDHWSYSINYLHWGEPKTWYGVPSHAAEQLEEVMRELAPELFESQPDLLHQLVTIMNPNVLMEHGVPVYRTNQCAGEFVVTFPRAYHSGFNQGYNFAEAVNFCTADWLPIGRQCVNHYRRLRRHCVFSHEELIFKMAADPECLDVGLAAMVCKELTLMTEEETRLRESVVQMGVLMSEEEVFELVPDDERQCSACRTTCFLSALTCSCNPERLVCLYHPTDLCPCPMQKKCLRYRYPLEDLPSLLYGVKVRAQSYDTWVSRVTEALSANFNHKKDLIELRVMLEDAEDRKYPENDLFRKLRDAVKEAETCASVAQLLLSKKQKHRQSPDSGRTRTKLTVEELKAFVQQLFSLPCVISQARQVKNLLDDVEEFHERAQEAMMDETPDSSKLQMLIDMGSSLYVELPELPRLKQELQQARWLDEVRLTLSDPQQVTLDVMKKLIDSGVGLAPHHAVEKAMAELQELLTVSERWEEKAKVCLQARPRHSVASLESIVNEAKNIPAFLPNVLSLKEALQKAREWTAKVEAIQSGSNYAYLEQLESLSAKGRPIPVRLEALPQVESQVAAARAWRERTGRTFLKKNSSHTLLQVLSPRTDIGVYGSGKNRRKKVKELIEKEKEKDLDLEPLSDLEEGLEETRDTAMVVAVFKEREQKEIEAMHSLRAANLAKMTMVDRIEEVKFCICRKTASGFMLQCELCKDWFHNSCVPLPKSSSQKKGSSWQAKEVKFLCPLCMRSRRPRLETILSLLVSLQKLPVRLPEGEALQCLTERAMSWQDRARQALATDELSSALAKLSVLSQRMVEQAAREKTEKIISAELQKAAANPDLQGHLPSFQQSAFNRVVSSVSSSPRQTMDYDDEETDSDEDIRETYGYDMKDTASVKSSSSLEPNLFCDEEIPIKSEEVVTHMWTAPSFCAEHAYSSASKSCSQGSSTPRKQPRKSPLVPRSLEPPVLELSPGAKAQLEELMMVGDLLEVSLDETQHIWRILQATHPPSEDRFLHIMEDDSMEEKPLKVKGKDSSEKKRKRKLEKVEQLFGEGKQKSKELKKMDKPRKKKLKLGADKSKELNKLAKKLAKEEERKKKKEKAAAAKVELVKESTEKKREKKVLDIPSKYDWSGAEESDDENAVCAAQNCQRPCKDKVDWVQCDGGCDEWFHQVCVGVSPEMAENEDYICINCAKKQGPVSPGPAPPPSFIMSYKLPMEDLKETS
Chain of Lysine-specific demethylase 5B (Q9UGL1 whole entry): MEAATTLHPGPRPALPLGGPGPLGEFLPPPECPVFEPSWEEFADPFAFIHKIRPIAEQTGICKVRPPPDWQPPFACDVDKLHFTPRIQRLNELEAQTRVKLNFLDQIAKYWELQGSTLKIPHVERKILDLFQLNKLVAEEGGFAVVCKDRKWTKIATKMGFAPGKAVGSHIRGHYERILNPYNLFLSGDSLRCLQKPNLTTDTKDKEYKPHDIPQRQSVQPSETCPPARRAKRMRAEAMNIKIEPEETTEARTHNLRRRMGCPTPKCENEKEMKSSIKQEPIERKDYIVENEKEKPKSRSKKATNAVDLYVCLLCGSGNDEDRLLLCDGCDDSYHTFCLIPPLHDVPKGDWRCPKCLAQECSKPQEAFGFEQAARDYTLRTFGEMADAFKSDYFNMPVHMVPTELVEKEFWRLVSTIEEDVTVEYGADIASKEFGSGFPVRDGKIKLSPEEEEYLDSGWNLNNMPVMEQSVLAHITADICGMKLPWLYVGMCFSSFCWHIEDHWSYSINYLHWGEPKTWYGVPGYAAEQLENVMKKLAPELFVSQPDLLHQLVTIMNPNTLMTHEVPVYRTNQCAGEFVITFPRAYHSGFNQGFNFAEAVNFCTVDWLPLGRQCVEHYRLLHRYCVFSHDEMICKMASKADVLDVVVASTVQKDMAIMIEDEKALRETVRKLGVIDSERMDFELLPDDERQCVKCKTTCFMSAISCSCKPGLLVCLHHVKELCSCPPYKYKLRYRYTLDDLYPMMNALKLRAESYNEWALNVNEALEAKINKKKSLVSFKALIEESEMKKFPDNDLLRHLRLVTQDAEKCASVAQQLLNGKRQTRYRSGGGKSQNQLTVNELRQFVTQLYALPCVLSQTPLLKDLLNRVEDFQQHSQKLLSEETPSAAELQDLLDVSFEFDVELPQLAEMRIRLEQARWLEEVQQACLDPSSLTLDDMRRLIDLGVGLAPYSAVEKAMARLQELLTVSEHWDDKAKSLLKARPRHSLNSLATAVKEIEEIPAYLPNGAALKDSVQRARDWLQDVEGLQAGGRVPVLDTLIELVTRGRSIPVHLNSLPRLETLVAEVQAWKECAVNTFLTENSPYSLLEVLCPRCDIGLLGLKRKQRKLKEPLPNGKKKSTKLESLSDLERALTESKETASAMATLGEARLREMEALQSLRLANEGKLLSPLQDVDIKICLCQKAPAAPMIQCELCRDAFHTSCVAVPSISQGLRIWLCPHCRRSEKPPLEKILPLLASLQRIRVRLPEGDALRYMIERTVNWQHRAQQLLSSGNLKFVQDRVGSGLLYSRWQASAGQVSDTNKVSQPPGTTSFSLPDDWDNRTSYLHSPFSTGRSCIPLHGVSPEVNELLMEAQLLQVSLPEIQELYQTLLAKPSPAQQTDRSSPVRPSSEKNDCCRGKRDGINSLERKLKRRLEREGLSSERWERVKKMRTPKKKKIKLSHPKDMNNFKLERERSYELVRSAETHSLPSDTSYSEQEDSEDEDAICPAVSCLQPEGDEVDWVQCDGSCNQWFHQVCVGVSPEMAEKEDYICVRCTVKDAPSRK
Chain of Lysine-specific demethylase 5C (P41229 whole entry): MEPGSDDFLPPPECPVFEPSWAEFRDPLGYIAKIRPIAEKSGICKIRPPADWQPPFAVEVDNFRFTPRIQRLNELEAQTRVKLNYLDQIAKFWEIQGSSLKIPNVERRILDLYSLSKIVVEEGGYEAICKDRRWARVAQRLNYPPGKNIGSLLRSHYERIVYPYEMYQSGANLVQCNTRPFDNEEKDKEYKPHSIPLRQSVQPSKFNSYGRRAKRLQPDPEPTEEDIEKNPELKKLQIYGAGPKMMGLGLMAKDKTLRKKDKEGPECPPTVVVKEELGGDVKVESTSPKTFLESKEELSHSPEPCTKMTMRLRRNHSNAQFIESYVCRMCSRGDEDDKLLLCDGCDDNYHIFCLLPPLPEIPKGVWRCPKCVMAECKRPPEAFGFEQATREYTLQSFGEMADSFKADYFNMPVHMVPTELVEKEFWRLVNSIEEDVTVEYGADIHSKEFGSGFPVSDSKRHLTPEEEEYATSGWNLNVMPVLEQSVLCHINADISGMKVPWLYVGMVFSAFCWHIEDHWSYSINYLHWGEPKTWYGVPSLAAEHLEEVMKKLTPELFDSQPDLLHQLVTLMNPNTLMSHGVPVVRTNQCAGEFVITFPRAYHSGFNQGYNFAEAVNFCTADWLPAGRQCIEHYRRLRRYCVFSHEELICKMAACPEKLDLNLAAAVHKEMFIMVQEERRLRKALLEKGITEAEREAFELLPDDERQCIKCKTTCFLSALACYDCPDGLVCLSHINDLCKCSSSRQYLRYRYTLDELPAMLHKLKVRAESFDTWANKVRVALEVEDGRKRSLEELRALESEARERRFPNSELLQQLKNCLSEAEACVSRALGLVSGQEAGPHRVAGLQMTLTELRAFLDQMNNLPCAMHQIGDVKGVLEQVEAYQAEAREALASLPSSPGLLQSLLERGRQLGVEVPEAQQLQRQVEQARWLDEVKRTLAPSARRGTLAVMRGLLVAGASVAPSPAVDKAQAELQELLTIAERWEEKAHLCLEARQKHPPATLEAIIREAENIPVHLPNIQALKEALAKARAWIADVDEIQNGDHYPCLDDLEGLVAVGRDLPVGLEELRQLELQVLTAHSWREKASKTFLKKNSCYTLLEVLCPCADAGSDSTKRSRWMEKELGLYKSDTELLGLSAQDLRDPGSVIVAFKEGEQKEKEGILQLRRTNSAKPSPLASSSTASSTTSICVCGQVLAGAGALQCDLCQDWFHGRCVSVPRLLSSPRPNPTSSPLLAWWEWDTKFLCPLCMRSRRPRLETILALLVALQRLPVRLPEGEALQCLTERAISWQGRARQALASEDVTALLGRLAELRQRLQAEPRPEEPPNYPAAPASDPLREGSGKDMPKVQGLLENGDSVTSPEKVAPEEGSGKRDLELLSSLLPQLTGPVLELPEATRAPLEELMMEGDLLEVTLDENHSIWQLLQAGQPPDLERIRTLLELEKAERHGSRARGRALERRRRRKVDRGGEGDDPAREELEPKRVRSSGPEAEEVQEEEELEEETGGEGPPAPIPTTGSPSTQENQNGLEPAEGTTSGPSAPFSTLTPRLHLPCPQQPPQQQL

For the molecule `COc1ccc(-n2cc(C(=O)NCC(C)(C)N3CCOCC3)c(-c3ccccc3)n2)cc1`, the inhibition was 12.4% in assay [1]; 79.3% in assay [2]; “Dose-dependent effect” in assay [3]; 62.1% in assay [4]; 5.12% in assay [5]; 39.4% in assay [6]. Also, the concentration for half-maximal inhibition (IC50) in assay [7] was 0.954 µM.

For the origin of these results see ChEMBL document CHEMBL4680221, “Discovery of pyrazole derivatives as cellular active inhibitors of histone lysine specific demethylase 5B (KDM5B/JARID1B)” (Eur J Med Chem, 2020).
